The values that follow come from ChEMBL document CHEMBL5370647 (J Med Chem, 2023).

Converted amounts (≈) assume the structure as drawn. The source made the active and inactive calls. The rule behind the calls is not given here. Where only a bound is given, the exact number is not on record here.

Data set [1] can be described thus: Oral bioavailability in CD-1 mouse at 10 mg/kg by LC/MS/MS analysis. It counts as ADME, organism-based. The conditions noted are these: in vivo. The procedure, abridged:
(§1)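 Full PK study in CD1 mice at 10 mg/kg given by oral, intravenous and intraperitoneal routes. Plasma levels monitored over 8 h by LC/MS/MS.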

The subject of data set [2] is Mycobacterium tuberculosis. Put plainly: Antitubercular activity against non-replicating Mycobacterium tuberculosis H37Rv expressing luxCDAB assessed as inhibition of bacterial growth incubated for 7 days under hypoxia conditions followed by incubation in normoxia conditions for 5 days by luminescence based analysis. It counts as functional. The conditions noted are these: 288 h, time 12 day.

A short description of data set [3]: AUC(last) in CD-1 mouse at 10 mg/kg, po by LC/MS/MS analysis. It counts as ADME, organism-based. The arrangement: dose 10 mg/kg, route po. The conditions noted are these: in vivo. The procedure, abridged: (§2)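 CD1 mice dosed orally at 10 mg/kg (snapshot PK study). Plasma levels followed over 5 h by LC/MS/MS. T1/2, Cmax and AUC_last derived from the plasma profile.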

The nature of data set [4]: Metabolic stability of the compound in CD-1 mouse liver microsomes at 5 uM by LC-TOF/MS analysis. It counts as ADME, Microsome. The procedure, abridged: (§3)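 Mouse liver microsomes incubated with compound in the presence of NADPH. Read-out is % parent compound remaining after 30 min.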
Background: Liver microsomes are vesicles of endoplasmic reticulum, rich in cytochrome P450 enzymes.

Data set [5] in a line: Volume of distribution in CD-1 mouse at 10 mg/kg by LC/MS/MS analysis. It counts as ADME, organism-based. The conditions noted are these: in vivo. In short, it runs like this: as §1
Data set [6] can be described thus: Half life in CD-1 mouse at 10 mg/kg, po by LC/MS/MS analysis. It counts as ADME, organism-based. The note with it: in vivo. In short, it runs like this: as §2
Data set [7] is described as follows: Cmax in CD-1 mouse at 10 mg/kg, po by LC/MS/MS analysis. It counts as ADME, organism-based. Set-up: dose 10 mg/kg, route po. The conditions noted are these: in vivo. The procedure, abridged:
as §2

The nature of data set [8]: Bioavailability in CD-1 mouse at 10 mg/kg, ip by LC/MS/MS analysis. The conditions noted are these: in vivo. It counts as ADME, organism-based. In short, it runs like this: as §1
Data set [9] in a line: Metabolic stability of the compound in CD-1 mouse liver microsomes assessed as parent compound remaining at 5 uM preincubated for 5 mins followed by NADPH addition and measured after 30 mins by LC-TOF/MS analysis. It counts as ADME, Microsome. The conditions noted are these: time 35 min, read-out: Stability. The procedure, abridged:
as §3

In data set [10] the test system is Mycobacterium tuberculosis. As to the kind of experiment: Antitubercular activity against non-replicating Mycobacterium tuberculosis H37Rv constitutively expressing GFP assessed as inhibition of bacterial growth incubated for 7 days under hypoxic condition followed by incubation in aerobic conditions for 1 to 5 days by spot assay. It counts as functional. The conditions noted are these: time 8-12 day.

The subject of data set [11] is Mycobacterium tuberculosis. Put plainly: Antitubercular activity against Mycobacterium tuberculosis H37Rv constitutively expressing GFP assessed as inhibition of bacterial growth at 20 uM incubated for 7 days by fluorescence based analysis. It counts as functional. The note with it: 168 h, time 7 day.
Data set [12] concerns Mycobacterium tuberculosis. As to the kind of experiment: Antitubercular activity against replicating Mycobacterium tuberculosis H37Rv constitutively expressing GFP assessed as inhibition of bacterial growth under normoxia conditions incubated for 3 weeks by spot assay. It counts as functional. The conditions noted are these: 504 h.
In data set [13] the test system is Mycobacterium tuberculosis. Put plainly: Antitubercular activity against RIF/INH-tolerant persistent Mycobacterium tuberculosis H37Rv assessed as reduction of viable bacteria at 4.9 uM incubated for 14 days followed by drug wash-out and measured after 21 days. It counts as functional, organism-based. The note with it: time 14.0 day. The procedure, abridged:
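Static at 37 °C for 14 days, washed twice, resuspended in fresh 7H9 and recovered for 28 days. CFU plated 21 and 28 days after drug removal.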

The target in another data set is T1, TGF-beta receptor type-1 (Homo sapiens, UniProt P36897).
T1 sequence (P36897 whole entry): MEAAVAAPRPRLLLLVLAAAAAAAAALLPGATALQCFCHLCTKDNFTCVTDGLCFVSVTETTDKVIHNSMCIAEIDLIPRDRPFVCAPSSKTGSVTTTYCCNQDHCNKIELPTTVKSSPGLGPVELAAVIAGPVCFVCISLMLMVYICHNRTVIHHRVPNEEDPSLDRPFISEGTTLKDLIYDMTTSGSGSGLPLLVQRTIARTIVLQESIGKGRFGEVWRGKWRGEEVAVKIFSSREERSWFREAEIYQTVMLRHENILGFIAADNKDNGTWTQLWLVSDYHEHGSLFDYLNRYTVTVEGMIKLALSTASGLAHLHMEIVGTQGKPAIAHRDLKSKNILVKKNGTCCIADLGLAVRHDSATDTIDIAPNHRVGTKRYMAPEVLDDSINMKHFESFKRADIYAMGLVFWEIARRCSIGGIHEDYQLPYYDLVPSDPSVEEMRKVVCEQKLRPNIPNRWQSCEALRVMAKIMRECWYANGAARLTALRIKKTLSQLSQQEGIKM
As to the kind of experiment: Binding affinity to wild type human partial length TGFBR1 (D179 to M503 residues) expressed in bacterial expression system by KINOMEscan assay.

In general, bioavailability refers to dose-corrected exposure relative to a reference, in per cent. A low value points to little systemic uptake. As a reminder, the MIC50 is the lowest concentration that inhibits either 50% of growth or 50% of the strains tested, depending on the study. In general, MIC90 refers to the lowest concentration that inhibits either 90% of growth or 90% of the strains tested, depending on the study. A word on the Vd: it is the apparent volume that relates the amount in the body to the concentration in plasma or blood. Lower therefore signals confinement near the circulation. One may read the Cmax as the peak of the concentration-time curve. In turn, `Cc1cccc(-c2nc(Nc3ccncc3)c3ccn(C)c3n2)n1` came in with a bioavailability in data set [1] of 25%. Besides, in data set [2], the MIC50 was less than 1 µM and the MIC90 was less than 1 µM. The same compound came in with an AUClast in data set [3] of 640 ng·h/mL. Besides, the Stability result in [4] is “Stable”. This compound gave a Vd in data set [5] of 4.65 L/kg. The compound also yielded a t1/2 in [6] of 1.9 h. In [7], this compound showed a peak concentration (Cmax) of 280 ng/mL. This compound also showed a bioavailability in data set [8] of 65%. Moreover, the remaining at 0.5 h, 5 µM in [9] is 39%.
`CO[C@H]1/C=C/O[C@@]2(C)Oc3c(C)c(O)c4c(O)c(c(/C=N/N5CCN(C)CC5)c(O)c4c3C2=O)NC(=O)/C(C)=C\C=C\[C@H](C)[C@H](O)[C@@H](C)[C@@H](O)[C@@H](C)[C@H](OC(C)=O)[C@@H]1C` [RIFAMPIN]: the MIC90 in [10] was determined as 0.4 µM (≈ 0.329 µg/mL).
As usually defined, the inhibition is how much of the control response was suppressed. Turning to `Nc1nc(-c2ccccn2)c(-c2ccnc3ccccc23)s1`, the inhibition at 20 µM in [11] is more than 90%. Further, in data set [12], the MIC50 was found to be 13 µM (≈ 3.96 µg/mL) and the MIC90 was determined as 20 µM (≈ 6.09 µg/mL). For the same compound, in [10], the MIC90 was more than 20 µM.
For `Cn1cncc1-c1cc2c(Nc3ccc(OCc4ccccc4)cc3)ncnc2cn1`, in [11], the inhibition at 20 µM was more than 90%. In addition, in data set [12], the MIC50 worked out at 5 µM (≈ 2.04 µg/mL) and the MIC90 is more than 20 µM.
Take `Cc1ccc(NC(=O)c2ccnc(N3CCN(C)CC3)c2)cc1-c1ccc(C(=O)NCC2CC2)cc1`: the inhibition at 20 µM in data set [11] was more than 90%. In data set [12], the MIC50 was determined as 4 µM (≈ 1.93 µg/mL) and the MIC90 is 6 µM (≈ 2.9 µg/mL).
Turning to `CC[C@@H](CO)NCCN[C@@H](CC)CO`, in data set [13], the outcome was inactive.
Regarding `CN1CCN(Cc2cccc(-c3ccc4c(Nc5ccc(Oc6ccccc6)cc5)ccnc4c3)c2)CC1`, the inhibition at 20 µM in data set [11] is more than 90%. Besides, the MIC90 was found to be 11 µM (≈ 5.51 µg/mL) in data set [12] and 6 µM (≈ 3 µg/mL) in data set [10].
The Kd is the constant that tells how readily two partners part at equilibrium. For the compound `Cc1cccc(-c2nc(Nc3ccc4nn(C)nc4c3)c3ccccc3n2)n1`, in data set [2], the MIC50 was less than 0.3 µM and the MIC90 was found to be 0.3 µM (≈ 0.11 µg/mL). This compound came in with an AUClast in data set [3] of 440 ng·h/mL. Besides, in data set [4], the Stability result was “Stable”. For the same compound, the Kd at TGF-beta receptor type-1 is more than 10 µM. The same compound showed a t1/2 in data set [6] of 4.6 h. This compound also registered a peak concentration (Cmax) in data set [7] of 150 ng/mL. In addition, the remaining at 0.5 h, 5 µM in [9] amounted to 30%.
Consider `Cc1cccc(-c2nc(Nc3ccc4c(c3)OCO4)c3ccccc3n2)n1`, for which, in data set [2], the MIC50 is less than 0.3 µM and the MIC90 worked out at 1.3 µM (≈ 0.463 µg/mL). In data set [3], this compound returned an AUClast of 250 ng·h/mL. Besides, the Stability entry in data set [4] is listed as “Stable”. In data set [6], this compound gave a t1/2 of 3.4 h. The same compound came in with a Cmax in [7] of 75 ng/mL. Also, the remaining at 0.5 h, 5 µM in data set [9] was determined as 30%.
With `CS(=O)(=O)CCNCc1coc(-c2ccc3ncnc(Nc4ccc(OCc5ccccc5)cc4)c3c2)c1` [GW566221A], the inhibition at 20 µM in [11] is more than 90%. Besides, the figures for the MIC90 in data set [12] and in data set [10] were 3 µM (≈ 1.59 µg/mL) and 7 µM (≈ 3.7 µg/mL), respectively.
On to `Fc1ccc(-c2c(-c3ccccn3)nc3n2CCS3)cc1`, for which the inhibition at 20 µM in data set [11] is more than 90%. In addition, in data set [12], the MIC50 came out at 9 µM (≈ 2.68 µg/mL) and the MIC90 was more than 20 µM.
In the case of `Cc1cccc(-c2nc(Nc3ccncc3)c3ccccc3n2)n1`, the results for the MIC50 in data set [2] and in data set [12] were less than 0.3 µM and 16 µM (≈ 5.01 µg/mL), respectively. In addition, the MIC90 worked out at 0.3 µM (≈ 0.094 µg/mL) in data set [2], 20 µM (≈ 6.27 µg/mL) in data set [12] and 1 µM (≈ 0.313 µg/mL) in data set [10]. Besides, the inhibition at 20 µM in data set [11] is more than 90%. Besides, in data set [3], the AUClast came out at 75 ng·h/mL. Besides, the Stability entry in data set [4] is reported as “Stable”. Further, the affinity on TGF-beta receptor type-1, expressed as Kd, was 0.01 µM. In [6], the t1/2 turned out to be 1.8 h. The compound further displayed a maximum concentration (Cmax) in data set [7] of 60 ng/mL. Further, in [9], the remaining at 0.5 h, 5 µM was 14%.
For the compound `Cc1cccc(-c2nc(Nc3ccc4nnn(C)c4c3)c3ccccc3n2)n1`, in data set [2], the MIC50 was less than 0.3 µM and the MIC90 was 0.3 µM (≈ 0.11 µg/mL). Further, the Stability result in [4] is “Stable”. The same compound displayed a Kd at TGF-beta receptor type-1 of more than 10 µM. Moreover, in data set [9], the remaining at 0.5 h, 5 µM came to 15%.
For the compound `Cn1cncc1-c1ccc2ncnc(Nc3ccc(OCc4ccccc4)cc3)c2c1`, the inhibition at 20 µM in data set [11] is more than 90%. In addition, in data set [12], the MIC50 was found to be 5 µM (≈ 2.04 µg/mL) and the MIC90 turned out to be 5 µM (≈ 2.04 µg/mL). Also, the MIC90 in [10] came out at 11 µM (≈ 4.48 µg/mL).
